# Compound activity (PubChem)
# Most compounds without a hit are left out; they make up all but 5.6% or so of the library.
# aDG glyco up: increases alpha dystroglycan glycosylation. actives 0.22% (n = 360,000). AID 624168. Pro5-aDG cells, alpha-DG glycosylation AlphaScreen (IIH6); 0% Pro5, 100% B10-LARGE cell signal. activation, % at 10 µM;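 active = activation of at least 8% versus controls, or a plate z-score of at least 8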;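 note: Pro5 are CHO cells carrying HIG-tagged alpha-DG that lacks glycosylation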
# MPTP block: inhibitors of mitochondrial permeability transition pore; isolated mouse mitochondria, Ca2+ swelling absorbance, 30 min; inhibition, % at 10 µM; actives 1.4% (n = 360,000); AID 602449;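 active = inhibition of 50% or more, scaled per plate between neutral and stimulator controls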;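 note: 0% = DMSO wells given calcium and 100% = 1 mM EGTA wells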
# NR3A LBD binder: modulates the human NR3A ligand-binding domain; NR3A LBD differential scanning fluorimetry, Tm shift; 0% = protein alone, 100% = glycine-bound protein; Tm shift relative to glycine control, % at 25 µM; actives 2.5% (n = 340,000); AID 1259313;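 active = melting temperature shift of at least 10% of the positive control shift, at one fixed dose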
# UPR XBP1 act: adaptive UPR (XBP1) activation | CHO-XBP1 luciferase reporter, IRE1-XBP1 UPR activation, luminescence; percent of tunicamycin response, DMSO as zero | activation, % at 20 µM | actives 0.33% (n = 330,000) | AID 463104;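 active = versus positive control, 20 µM dose yields 30% or more activation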;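 note: 100% = tunicamycin at 10 µg/mL and 0% = DMSO only wells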
#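 assay system = CHO-XBP1 luciferase reporter cells | amount = 1000 cells/well | buffer or medium = F12 plus 10% FBS | compound dosing = single point, 20 µM final compound, 1% DMSO | incubation = 16-18 h cell attachment at 37 °C, then 6 h compound exposure | detection = Steady-Glo luminescence read | controls = tunicamycin 10 µg/mL and vehicle-only wells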
# CHOP inh: CHOP inhibition in unfolded protein response; CHO-K1 CHOP-promoter luciferase, tunicamycin-induced, 15-18 h; inhibition, % at 10 µM; actives 3.8% (n = 220,000); AID 2732;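 active = compounds that reduced the stress-induced luciferase reporter signal by more than about 70% of percent inhibition, limit read from the data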;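 note: 0% = tunicamycin plus vehicle and 100% = wells without tunicamycin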
# UPR CHOP act: apoptotic UPR (CHOP) activation | CHO-CHOP luciferase reporter, luminescence; percent of tunicamycin response over DMSO baseline | activation, % at 10 µM | actives 0.34% (n = 330,000);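 active = at 10 µM dose, activation of 40% or more, normalized to positive control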;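 note: 100% = tunicamycin at 10 µg/mL and 0% = DMSO alone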
#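 System: CHO CHOP reporter cells. Amount: 500 cells per well. Buffer or medium: F12 medium, 10% FBS. Compound dosing: one dose, 10 µM in 0.5% DMSO. Incubation: 6 h compound exposure at 37 °C after overnight seeding. Technique: Steady-Glo luciferase luminescence. Benchmarks: tunicamycin and DMSO controls.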
# Numbers without * were called inactive; . = not tested or not shown.
SMILES,aDG glyco up,MPTP block,NR3A LBD binder,UPR XBP1 act,CHOP inh,UPR CHOP act
O=C(Nc1ccc(Cl)cc1)NN1CC(=O)N(c2cccc(C(F)(F)F)c2)CC1=O,0,2,30*,5,10,5
O=c1c2ccccc2oc2c1ccc1ccccc12,0,-2,18*,3,.,3
Nc1nc(SCc2ccc([N+](=O)[O-])cc2)c2ncn([C@@H]3O[C@H](CO)[C@H](O)C3O)c2n1 (some centres undefined),.,.,.,.,-12,.
C=CCn1c(=O)c2c3c(sc2n2c(Nc4ccc(C(=O)OCC)cc4)nnc12)CCCC3,0,8,0,8,88*,4
C#CCOCCOCCOCCNc1nc(N2CCN(C(=O)CCCCCCCCCCNC(=O)[C@H](CCCCN)n3cc(CCCC(=O)O)nn3)CC2)nc(N2CCN(C(=O)CCCCCCCCCCNC(=O)[C@H](CCCCN)n3cc(CCCC(=O)O)nn3)CC2)n1,0,-2,-7,0,.,1
Cc1ccc(C2/C=C\CC(NC(=O)OCC3c4ccccc4-c4ccccc43)CC(=O)N2Cc2ccccc2)cc1 (centres undefined),0,0,-1,0,.,2
C/C(=N\Nc1nc(Cl)c(Cl)cc1Cl)c1ccc(S(=O)(=O)NCc2ccco2)cc1,0,13,2,0,87*,-1
CC(Sc1cnc2ccccc2n1)C(=O)O (centres undefined),0,5,1,0,18,-1
Cc1ccc(C)c(-n2cc[nH]c2=S)c1,0,0,4,-1,-2,-3
CCOc1ccc(NC(=S)Nc2ccc(OC)cc2)cc1,0,3,-6,2,16,0
COc1ccc(S(=O)(=O)N2CCOCC2)cc1NC(=O)COc1ccc(C)cc1,0,1,18*,-4,.,0
Cc1ccc2nc(-c3cccnc3)c(Nc3ccccc3C)n2c1,0,0,-2,1,10,-1
CCCNC(=O)C1(C)CCN(C(=O)c2oc3ccccc3c2C)C1 (centres undefined),0,-1,.,.,.,.
COc1ccc(NC(=O)c2ccc(Cl)nc2)cc1S(=O)(=O)N1CCOCC1,0,-1,-4,1,.,2
COc1ccc(Cl)cc1C=CC=NNS(=O)(=O)c1ccc(C)cc1,2,1,20*,.,.,.
Cc1ccc(-c2oc3ccccc3c(=O)c2O)cc1,0,8,2,6,72*,6
COc1cc2c(cc1NC(=O)Nc1cccc(C)c1)oc1ccccc12,0,18,39*,-1,90*,0
Cn1c(=O)c2c(nc(NC3CCCCC3)n2CC(=O)C23CC4CC(CC(C4)C2)C3)n(C)c1=O,3,0,-9,3,81*,-1
C=C(C)C1CC=C(C)/C(=N/NC(=O)COc2ccc(C)cc2)C1 (centres undefined),0,4,1,2,70*,2
O=S(=O)(c1cccc(-c2nc3n(n2)Cc2ccccc2-3)c1)N1CCCCC1,0,-1,-14,0,53,3
COc1ccc(NC(=O)Cn2nnc(-c3ccccc3NC(=O)c3cccs3)n2)cc1,0,1,10*,5,73*,-1
O=c1cc(CN2CCN(Cc3ccccc3)CC2)c2ccc(O)c(O)c2o1,0,2,1,63*,.,4
CCOc1cccc(C(=O)Nc2cccc(C(C)=O)c2)c1,0,1,-43,-1,62,0
CC1CCN(c2cc(N3CCOCC3)c(F)cc2[N+](=O)[O-])CC1,0,1,15*,-2,82*,5
O=C(Nc1ccc(Cl)cc1)Nc1ccc(-c2cnco2)cc1,0,42,37*,3,.,2
SMILES,aDG glyco up,MPTP block,NR3A LBD binder,UPR XBP1 act,CHOP inh,UPR CHOP act
CCCS(=O)(=O)N1CCc2ccc(NC(=O)C3CCCO3)cc2C1 (centres undefined),0,-3,5,-1,.,0
c1ccc(-c2nnsc2Sc2ccccn2)cc1,0,0,14*,-1,8,4
Cc1ccc(C(C(=O)Nc2ccc3c(c2)OCO3)N(C)C(=O)/C=C\c2ccc3c(c2)OCO3)cc1 (centres undefined),0,2,13*,0,8,3
NC(=O)[C@H]1CC2(CC(c3cccc(NC(=O)COc4ccc(Cl)cc4)c3)=NO2)CN1C(=O)c1ccc(Cl)cc1 (some centres undefined),1,2,5,2,95*,2
Clc1ccc(Nc2nc(C3CC3)cs2)cc1,0,0,-5,2,98*,3
CCC(C)NS(=O)(=O)c1ccc(NC(=O)C(Sc2ccccc2)c2ccccc2)cc1 (centres undefined),1,31,13*,3,9,2
CN1CCN(c2nc3ccccc3nc2C(C#N)C(=O)OC2CCCCC2)CC1 (centres undefined),-1,-5,1,2,72*,-1
O=C(Nc1ccc(Cl)cc1)c1cccs1,0,0,2,1,-16,3
COc1cc(NS(=O)(=O)c2ccc(Nc3nc(-c4ccccc4)cs3)cc2)nc(OC)n1,0,-2,27*,.,90*,.
COc1ccc(C(=O)c2c[nH]c(C(=O)NCC3CCCO3)c2)cc1 (centres undefined),0,-3,2,1,-29,-13
C[C@]12c3[nH]c4cc(-c5ccco5)ccc4c3CCN1C(=O)[C@@H](CC(=O)NCc1ccco1)C[C@@H]2C(=O)N1CCCCC1,0,1,0,1,.,3
CSC1=N/C(=C\c2c(F)cccc2Cl)C(=O)S1,0,0,5,1,74*,-3
Cc1nn(CSc2c(F)c(F)c(F)c(F)c2F)c(C)c1[N+](=O)[O-],1,-1,-2,0,.,2
COCCNC(=O)C1(C)CCCN(CC(=O)c2ccc(OC)cc2)C1 (centres undefined),0,0,.,.,.,.
O=C(Nc1nc(=O)c2ccccc2s1)c1ccc(Cl)cc1,0,-2,1,16,75*,6
Clc1nc(-c2ccccn2)nc2scc(-c3ccccc3)c12,1,1,24*,0,35,-2
Cc1ccc(S(=O)(=O)N(CCCc2c(C)nc[nH]c2=O)c2ccccc2)cc1,0,0,-2,.,.,.
c1cc2c3c(cccc3c1)NC1(CCC3(CC1)Nc1cccc4cccc(c14)N3)N2,-1,0,18*,5,20,11
CCCC(=O)Nc1ccc(-c2nc3cc(C)ccc3o2)cc1,0,-2,14*,-3,50,-1
COc1ccccc1/C=N/NC(=O)C(=O)Nc1ccccc1OC(F)(F)C(F)F,0,4,-22,0,13,-1
O=[N+]([O-])c1ccc(NN=C(Oc2ccccc2)c2ccc([N+](=O)[O-])cc2)cc1,0,22,.,.,.,.
COc1ccc(/C=c2\s/c(=C/C(=O)c3ccc(C)cc3)[nH]c2=O)cc1OC,0,2,4,1,100*,3
Cc1ccccc1CCNC(=O)c1ccc(Cl)c(S(=O)(=O)N2CC(C)OC(C)C2)c1 (centres undefined),1,1,-4,0,.,0
